Data reported in ChEMBL document CHEMBL3352626, “Synthesis and biological evaluation of novel oxindole-based RTK inhibitors as anti-cancer agents” (Bioorg Med Chem, 2014).
Calls of active or inactive are those of the source. The rule behind the calls is not given here.

How the values were obtained:
[1] = Antiproliferative activity against human HCC827 cells after 72 hrs by MTS assay; assay type: functional, cell-based; settings: HCC827, 72 h
Summary of the method: (§1)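 Cells at 4 × 10^4 cells/ml, seeded and left overnight, then exposed in triplicate to 30, 10, 3, 1, 0.3 and 0.1 µM compound in DMSO for 72 h at 37 °C under 5% CO2. MTS dye added for 4 h and absorbance read at 490 nm. Inhibition = (1 − OD treated/OD DMSO control) × 100. IC50 derived from the dilution series.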

Aurora kinase B [2] = target: T1, Aurora kinase B (Homo sapiens, UniProt Q96GD4); test: Inhibition of recombinant Aur B (unknown origin) at 0.1 uM after 1 hr by microfluidic assay
T1 sequence (Q96GD4 whole entry): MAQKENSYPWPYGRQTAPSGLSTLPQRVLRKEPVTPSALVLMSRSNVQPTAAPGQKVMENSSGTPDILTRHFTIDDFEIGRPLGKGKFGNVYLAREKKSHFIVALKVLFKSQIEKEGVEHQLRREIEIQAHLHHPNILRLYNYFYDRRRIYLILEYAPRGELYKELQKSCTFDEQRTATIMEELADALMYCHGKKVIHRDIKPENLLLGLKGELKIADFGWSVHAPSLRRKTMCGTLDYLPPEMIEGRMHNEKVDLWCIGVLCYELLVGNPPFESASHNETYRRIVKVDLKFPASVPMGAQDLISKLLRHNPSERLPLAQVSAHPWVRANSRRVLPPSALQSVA
Summary of the method: (§2)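 Caliper microfluidic mobility-shift assay using recombinant kinases from Carna. Enzyme, substrate, ATP (at Km) and compound reacted for 1 h, then stopped with EDTA. Substrate-to-phosphoproduct conversion read on EZ Reader II. Percent inhibition calculated relative to no-enzyme blanks and full-reaction wells, each containing 2.5% DMSO.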

[3] = Antiproliferative activity against human PM8910 cells after 72 hrs by MTS assay; assay type: functional, cell-based; settings: PM8910, 72 h; summary of the method: as §1
A549 [4] = test: Antiproliferative activity against human A549 cells after 72 hrs by MTS assay; assay type: functional, cell-based; settings: A549, 72 h; summary of the method: as §1
[5] = target: Platelet-derived growth factor receptor beta (Homo sapiens) (UniProt P09619); test: Inhibition of recombinant PDGFRb (unknown origin) at 10 uM after 1 hr by microfluidic assay; summary of the method: as §2
Chain of Platelet-derived growth factor receptor beta (Homo sapiens) (P09619 whole entry): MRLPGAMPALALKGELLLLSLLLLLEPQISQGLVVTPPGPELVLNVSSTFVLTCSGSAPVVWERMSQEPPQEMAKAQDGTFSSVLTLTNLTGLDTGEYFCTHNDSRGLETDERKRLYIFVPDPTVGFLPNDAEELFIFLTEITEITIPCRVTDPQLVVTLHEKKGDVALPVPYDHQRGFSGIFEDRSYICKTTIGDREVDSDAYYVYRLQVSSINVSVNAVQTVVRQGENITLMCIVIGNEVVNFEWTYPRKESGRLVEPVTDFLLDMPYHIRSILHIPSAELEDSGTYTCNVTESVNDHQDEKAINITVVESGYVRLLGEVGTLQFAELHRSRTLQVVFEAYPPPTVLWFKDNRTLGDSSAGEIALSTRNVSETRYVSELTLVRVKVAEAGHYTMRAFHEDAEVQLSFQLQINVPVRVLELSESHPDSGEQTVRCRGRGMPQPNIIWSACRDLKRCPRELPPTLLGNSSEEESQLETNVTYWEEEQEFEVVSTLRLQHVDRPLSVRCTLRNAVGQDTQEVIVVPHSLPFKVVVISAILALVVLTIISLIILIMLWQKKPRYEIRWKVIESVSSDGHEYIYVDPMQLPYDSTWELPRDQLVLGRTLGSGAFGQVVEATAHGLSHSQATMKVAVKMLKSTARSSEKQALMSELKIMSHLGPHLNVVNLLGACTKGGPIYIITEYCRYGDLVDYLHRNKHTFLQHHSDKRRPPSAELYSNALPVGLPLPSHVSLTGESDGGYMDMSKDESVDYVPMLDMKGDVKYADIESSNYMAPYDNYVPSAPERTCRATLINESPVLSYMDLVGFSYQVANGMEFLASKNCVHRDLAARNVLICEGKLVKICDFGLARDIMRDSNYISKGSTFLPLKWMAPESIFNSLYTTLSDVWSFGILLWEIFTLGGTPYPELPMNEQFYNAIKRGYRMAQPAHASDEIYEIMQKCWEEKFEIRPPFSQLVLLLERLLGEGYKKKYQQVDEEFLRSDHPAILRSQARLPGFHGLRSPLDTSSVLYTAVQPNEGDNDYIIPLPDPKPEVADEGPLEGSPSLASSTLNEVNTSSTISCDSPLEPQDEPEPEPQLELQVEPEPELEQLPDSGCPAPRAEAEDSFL

[6] = Antiproliferative activity against rat NRK-52E cells after 72 hrs by MTS assay; assay type: cell-based
[7] = target: T2, Mast/stem cell growth factor receptor Kit (Homo sapiens, UniProt P10721); test: Inhibition of recombinant c-Kit (unknown origin) after 1 hr by microfluidic assay; summary of the method: as §2
T2 sequence (P10721 whole entry): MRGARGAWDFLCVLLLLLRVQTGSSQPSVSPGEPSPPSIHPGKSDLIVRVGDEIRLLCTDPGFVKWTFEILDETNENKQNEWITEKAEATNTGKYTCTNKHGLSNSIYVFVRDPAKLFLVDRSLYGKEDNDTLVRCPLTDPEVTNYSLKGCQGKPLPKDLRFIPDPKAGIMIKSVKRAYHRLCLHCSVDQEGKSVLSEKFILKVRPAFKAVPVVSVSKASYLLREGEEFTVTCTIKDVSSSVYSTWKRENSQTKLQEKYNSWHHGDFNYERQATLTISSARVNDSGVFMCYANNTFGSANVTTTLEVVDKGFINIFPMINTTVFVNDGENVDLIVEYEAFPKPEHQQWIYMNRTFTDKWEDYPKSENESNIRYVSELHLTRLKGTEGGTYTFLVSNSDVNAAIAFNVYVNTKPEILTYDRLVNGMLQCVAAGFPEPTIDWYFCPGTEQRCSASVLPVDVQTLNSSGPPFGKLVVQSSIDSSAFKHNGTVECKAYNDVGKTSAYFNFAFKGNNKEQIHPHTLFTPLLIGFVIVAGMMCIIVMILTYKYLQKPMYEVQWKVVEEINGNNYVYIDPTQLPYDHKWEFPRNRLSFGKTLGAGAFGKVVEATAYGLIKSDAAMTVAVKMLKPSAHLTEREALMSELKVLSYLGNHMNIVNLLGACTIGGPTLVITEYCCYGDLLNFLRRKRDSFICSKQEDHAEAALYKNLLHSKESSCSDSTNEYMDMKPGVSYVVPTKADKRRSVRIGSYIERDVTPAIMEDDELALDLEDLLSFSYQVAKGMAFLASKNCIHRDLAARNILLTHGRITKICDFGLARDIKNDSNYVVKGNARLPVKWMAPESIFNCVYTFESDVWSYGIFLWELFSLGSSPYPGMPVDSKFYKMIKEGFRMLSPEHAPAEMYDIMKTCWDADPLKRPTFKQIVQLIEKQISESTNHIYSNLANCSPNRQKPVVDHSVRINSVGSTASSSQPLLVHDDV

[8] = Cell cycle arrest in human PM8910 cells assessed as reduction of cells in S phase at 5 to 10 uM after 24 hrs by flow cytometry; assay type: functional, cell-based
Summary of the method: (§3)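 Cells seeded in 60 mm plates, treated for 24 h, washed twice in PBS and fixed in ice-cold 75% ethanol. Stained overnight at 4 °C with PI ([…]) containing RNase 180 U/ml, 0.15% Triton X-100 and polyethylene glycol in 4 mmol/l citrate, pH 7.8. DNA content measured by FACScan flow cytometry against a DMSO group. Mean ± SEM of three independent experiments.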

[9] = Antiproliferative activity against human SGC7901 cells at 10 uM after 72 hrs by MTS assay; assay type: functional, SGC-7901
[10] = target: Vascular endothelial growth factor receptor 2 (Homo sapiens) (UniProt P35968); test: Inhibition of recombinant KDR (unknown origin) at 1 uM after 1 hr by microfluidic assay; summary of the method: as §2
Chain of Vascular endothelial growth factor receptor 2 (Homo sapiens) (P35968 whole entry): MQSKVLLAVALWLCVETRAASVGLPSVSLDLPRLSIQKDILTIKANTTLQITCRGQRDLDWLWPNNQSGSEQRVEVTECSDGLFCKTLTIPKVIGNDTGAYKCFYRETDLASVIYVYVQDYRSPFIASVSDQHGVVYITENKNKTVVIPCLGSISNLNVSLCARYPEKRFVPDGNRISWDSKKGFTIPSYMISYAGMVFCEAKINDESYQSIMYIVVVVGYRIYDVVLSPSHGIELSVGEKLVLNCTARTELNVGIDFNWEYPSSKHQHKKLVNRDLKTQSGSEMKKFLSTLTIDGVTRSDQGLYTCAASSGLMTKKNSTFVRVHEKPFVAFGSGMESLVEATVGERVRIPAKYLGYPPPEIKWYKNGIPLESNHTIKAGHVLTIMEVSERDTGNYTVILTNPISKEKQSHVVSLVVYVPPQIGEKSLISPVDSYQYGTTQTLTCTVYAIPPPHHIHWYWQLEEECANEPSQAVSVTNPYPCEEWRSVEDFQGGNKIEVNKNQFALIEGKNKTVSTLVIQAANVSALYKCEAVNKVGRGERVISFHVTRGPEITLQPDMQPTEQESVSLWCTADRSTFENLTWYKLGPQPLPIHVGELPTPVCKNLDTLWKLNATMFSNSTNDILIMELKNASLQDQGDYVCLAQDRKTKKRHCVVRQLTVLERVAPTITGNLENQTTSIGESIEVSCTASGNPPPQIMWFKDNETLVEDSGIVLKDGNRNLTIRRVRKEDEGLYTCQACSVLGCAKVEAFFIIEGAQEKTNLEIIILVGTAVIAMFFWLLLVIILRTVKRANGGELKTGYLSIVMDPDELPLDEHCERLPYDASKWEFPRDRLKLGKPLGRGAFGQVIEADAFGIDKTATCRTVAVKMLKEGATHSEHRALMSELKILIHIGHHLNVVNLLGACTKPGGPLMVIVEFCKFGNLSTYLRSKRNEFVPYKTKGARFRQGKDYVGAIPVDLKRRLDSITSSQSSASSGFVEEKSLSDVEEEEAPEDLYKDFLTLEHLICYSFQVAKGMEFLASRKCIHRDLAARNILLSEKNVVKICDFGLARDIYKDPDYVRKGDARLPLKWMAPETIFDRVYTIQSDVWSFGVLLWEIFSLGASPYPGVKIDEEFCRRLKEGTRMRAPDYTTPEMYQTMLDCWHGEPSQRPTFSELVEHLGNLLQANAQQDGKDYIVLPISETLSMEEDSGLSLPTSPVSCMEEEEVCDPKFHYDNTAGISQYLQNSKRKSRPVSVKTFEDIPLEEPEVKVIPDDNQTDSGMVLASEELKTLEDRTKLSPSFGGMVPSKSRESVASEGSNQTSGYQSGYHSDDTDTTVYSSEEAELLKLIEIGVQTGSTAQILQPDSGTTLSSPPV

NCI-H1975 = test: Antiproliferative activity against human NCI-H1975 cells at 10 uM after 72 hrs by MTS assay; assay type: functional
Summary of the method: (§4)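 Single-concentration screen. Cells at 4 × 10^4 cells/ml, seeded and incubated overnight, then given 10 µM compound in DMSO for 72 h (37 °C, 5% CO2), with DMSO-only controls. MTS added for 4 h and A490 read. Percent inhibition = (1 − OD490 treated/OD490 control) × 100, from triplicate experiments.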

[11] = Antiproliferative activity against human SKBR3 cells at 10 uM after 72 hrs by MTS assay; assay type: functional, SK-BR-3; summary of the method: as §4
[12] = target: Vascular endothelial growth factor receptor 2 (Homo sapiens) (UniProt P35968); test: Inhibition of recombinant KDR (unknown origin) at 10 uM after 1 hr by microfluidic assay; summary of the method: as §2
Aurora kinase B [13] = target: T1, Aurora kinase B; test: Inhibition of recombinant Aur B (unknown origin) after 1 hr by microfluidic assay; summary of the method: as §2
A549 [14] = test: Antiproliferative activity against human A549 cells at 10 uM after 72 hrs by MTS assay; assay type: functional
[15] = Cell cycle arrest in human SGC7901 cells assessed as reduction of cells in S phase at 5 to 10 uM after 24 hrs by flow cytometry; assay type: functional, cell-based; settings: SGC-7901; summary of the method: as §3
[16] = Cell cycle arrest at G1 phase in human SGC7901 cells at 5 to 10 uM after 24 hrs by flow cytometry; assay type: functional, cell-based; settings: SGC-7901; summary of the method: as §3
[17] = target: T2, Mast/stem cell growth factor receptor Kit; test: Inhibition of recombinant c-Kit (unknown origin) at 1 uM after 1 hr by microfluidic assay; summary of the method: as §2
[18] = target: Epidermal growth factor receptor (Homo sapiens) (UniProt P00533); test: Inhibition of recombinant EGFR (unknown origin) at 10 uM after 1 hr by microfluidic assay; summary of the method: as §2
Chain of Epidermal growth factor receptor (Homo sapiens) (P00533 whole entry): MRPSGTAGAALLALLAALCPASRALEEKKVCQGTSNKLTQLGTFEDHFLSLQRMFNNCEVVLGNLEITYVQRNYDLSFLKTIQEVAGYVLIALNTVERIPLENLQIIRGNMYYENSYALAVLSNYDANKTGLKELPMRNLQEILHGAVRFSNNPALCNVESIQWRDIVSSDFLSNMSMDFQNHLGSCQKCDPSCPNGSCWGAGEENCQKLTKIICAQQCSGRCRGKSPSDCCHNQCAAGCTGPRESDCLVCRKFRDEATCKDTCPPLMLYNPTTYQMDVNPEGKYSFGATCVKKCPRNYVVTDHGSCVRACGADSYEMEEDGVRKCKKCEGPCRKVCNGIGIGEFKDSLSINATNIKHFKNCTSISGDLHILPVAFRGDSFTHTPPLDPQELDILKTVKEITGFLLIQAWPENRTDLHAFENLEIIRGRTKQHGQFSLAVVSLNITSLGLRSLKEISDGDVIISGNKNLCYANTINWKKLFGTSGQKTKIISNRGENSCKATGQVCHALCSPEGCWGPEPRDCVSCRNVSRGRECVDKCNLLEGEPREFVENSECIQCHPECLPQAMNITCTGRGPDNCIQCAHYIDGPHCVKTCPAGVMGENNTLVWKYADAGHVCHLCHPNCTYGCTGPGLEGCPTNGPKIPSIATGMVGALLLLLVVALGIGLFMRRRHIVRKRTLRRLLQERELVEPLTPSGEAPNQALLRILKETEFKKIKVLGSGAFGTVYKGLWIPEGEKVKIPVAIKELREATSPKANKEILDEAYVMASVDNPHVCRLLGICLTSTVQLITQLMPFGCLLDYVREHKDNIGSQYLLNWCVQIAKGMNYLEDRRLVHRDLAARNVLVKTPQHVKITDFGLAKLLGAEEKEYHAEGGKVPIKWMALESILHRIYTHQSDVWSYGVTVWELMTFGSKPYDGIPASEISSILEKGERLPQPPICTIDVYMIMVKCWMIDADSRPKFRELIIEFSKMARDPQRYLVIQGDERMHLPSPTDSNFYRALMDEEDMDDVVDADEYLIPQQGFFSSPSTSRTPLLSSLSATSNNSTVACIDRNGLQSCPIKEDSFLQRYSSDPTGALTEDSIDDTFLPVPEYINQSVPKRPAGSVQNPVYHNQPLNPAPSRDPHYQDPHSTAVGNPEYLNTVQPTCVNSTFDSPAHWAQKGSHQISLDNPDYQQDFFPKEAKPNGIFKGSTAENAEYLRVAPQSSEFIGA

[19] = target: T3, Serine/threonine-protein kinase Sgk1 (Homo sapiens) (UniProt O00141); test: Inhibition of recombinant SGK1 (unknown origin) at 10 uM after 1 hr by microfluidic assay; summary of the method: as §2
T3 sequence (whole entry): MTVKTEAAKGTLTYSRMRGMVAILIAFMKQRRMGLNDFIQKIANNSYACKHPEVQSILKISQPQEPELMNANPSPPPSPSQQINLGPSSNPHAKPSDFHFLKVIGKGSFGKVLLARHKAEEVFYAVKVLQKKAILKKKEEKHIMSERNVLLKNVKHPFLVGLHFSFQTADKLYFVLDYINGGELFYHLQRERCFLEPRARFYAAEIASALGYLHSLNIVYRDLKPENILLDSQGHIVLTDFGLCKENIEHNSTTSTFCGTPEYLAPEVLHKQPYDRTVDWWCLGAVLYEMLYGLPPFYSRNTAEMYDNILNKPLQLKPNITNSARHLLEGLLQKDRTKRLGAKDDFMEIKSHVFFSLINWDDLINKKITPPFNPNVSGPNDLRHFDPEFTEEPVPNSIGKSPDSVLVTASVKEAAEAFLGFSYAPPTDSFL

[20] = target: Epidermal growth factor receptor (Homo sapiens) (UniProt P00533); test: Inhibition of recombinant EGFR (unknown origin) at 0.1 uM after 1 hr by microfluidic assay; summary of the method: as §2
[21] = Antiproliferative activity against human SGC7901 cells after 72 hrs by MTS assay; assay type: functional, cell-based; settings: SGC-7901, 72 h; summary of the method: as §1
[22] = Cell cycle arrest at G1 phase in human PM8910 cells at 5 to 10 uM after 24 hrs by flow cytometry; assay type: functional, cell-based; summary of the method: as §3
A549 [23] = test: Cell cycle arrest in human A549 cells assessed as reduction of cells in S phase at 5 to 10 uM after 24 hrs by flow cytometry; assay type: functional, cell-based; summary of the method: as §3
U-251 = test: Antiproliferative activity against human U251 cells at 10 uM after 72 hrs by MTS assay; assay type: functional; summary of the method: as §4
Aurora kinase B [24] = target: T1, Aurora kinase B; test: Inhibition of recombinant Aur B (unknown origin) at 1 uM after 1 hr by microfluidic assay; summary of the method: as §2
[25] = target: Vascular endothelial growth factor receptor 2 (Homo sapiens) (UniProt P35968); test: Inhibition of recombinant KDR (unknown origin) at 0.1 uM after 1 hr by microfluidic assay; summary of the method: as §2
[26] = Antiproliferative activity against human Bel7402 cells after 72 hrs by MTS assay; assay type: functional, cell-based; settings: Bel-7402, 72 h; summary of the method: as §1
[27] = Antiproliferative activity against human H460 cells after 72 hrs by MTS assay; assay type: functional, cell-based; settings: NCI-H460, 72 h; summary of the method: as §1
[28] = Antiproliferative activity against human H460 cells at 10 uM after 72 hrs by MTS assay; assay type: functional, NCI-H460
Aurora kinase B [29] = target: T1, Aurora kinase B; test: Inhibition of recombinant Aur B (unknown origin) at 10 uM after 1 hr by microfluidic assay; summary of the method: as §2
A549 [30] = test: Cell cycle arrest at G1 phase in human A549 cells at 5 to 10 uM after 24 hrs by flow cytometry; assay type: functional, cell-based; summary of the method: as §3
[31] = Antiproliferative activity against human Bel7402 cells at 10 uM after 72 hrs by MTS assay; assay type: functional, Bel-7402
[32] = target: Platelet-derived growth factor receptor beta (Homo sapiens) (UniProt P09619); test: Inhibition of recombinant PDGFRb (unknown origin) at 0.1 uM after 1 hr by microfluidic assay; summary of the method: as §2
[33] = target: T2, Mast/stem cell growth factor receptor Kit; test: Inhibition of recombinant c-Kit (unknown origin) at 0.1 uM after 1 hr by microfluidic assay; summary of the method: as §2
[34] = Antiproliferative activity against human PM8910 cells at 10 uM after 72 hrs by MTS assay; assay type: functional
[35] = target: T2, Mast/stem cell growth factor receptor Kit; test: Inhibition of recombinant c-Kit (unknown origin) at 10 uM after 1 hr by microfluidic assay; summary of the method: as §2
[36] = target: Platelet-derived growth factor receptor beta (Homo sapiens) (UniProt P09619); test: Inhibition of recombinant PDGFRb (unknown origin) at 1 uM after 1 hr by microfluidic assay; summary of the method: as §2
[37] = target: T3, Serine/threonine-protein kinase Sgk1 (Homo sapiens); test: Inhibition of recombinant SGK1 (unknown origin) at 1 uM after 1 hr by microfluidic assay; summary of the method: as §2
[38] = Antiproliferative activity against human HCC827 cells at 10 uM after 72 hrs by MTS assay; assay type: functional
[39] = target: T3, Serine/threonine-protein kinase Sgk1 (Homo sapiens); test: Inhibition of recombinant SGK1 (unknown origin) at 0.1 uM after 1 hr by microfluidic assay; summary of the method: as §2
[40] = target: Epidermal growth factor receptor (Homo sapiens) (UniProt P00533); test: Inhibition of recombinant EGFR (unknown origin) at 1 uM after 1 hr by microfluidic assay; summary of the method: as §2

C=CC(=O)N1CCN(c2ccc(/C=C3\C(=O)Nc4ccccc43)cc2)CC1
IC50 [1]: 7 µM
inhibition (Aurora kinase B [2]): 4.5%
IC50 [3]: 6.74 µM
IC50 (A549 [4]): 10.1 µM
inhibition [5]: 61.8%
IC50 [6]: 28.8 µM
IC50 [7]: 128 nM
Activity [8]: Active
Activity [9]: 55.46%
inhibition [10]: 7.2%
Activity (NCI-H1975): 60.01%
Activity [11]: 27.99%
inhibition [12]: 30.6%
IC50 (Aurora kinase B [13]): 2200 nM
Activity (A549 [14]): 50.28%
Activity [15]: Active
Activity [16]: Active
inhibition [17]: 55.3%
inhibition [18]: 75.4%
inhibition [19]: 90.7%
inhibition [20]: 14.9%
IC50 [21]: 9.75 µM
Activity [22]: Active
Activity (A549 [23]): Active
Activity (U-251): 31.7%
inhibition (Aurora kinase B [24]): 41.6%
inhibition [25]: 13.4%
IC50 [26]: 7.68 µM
IC50 [27]: 11.5 µM
Activity [28]: 71.31%
inhibition (Aurora kinase B [29]): 93.5%
Activity (A549 [30]): Active
Activity [31]: 55.06%
inhibition [32]: 0.4%
inhibition [33]: 19.1%
Activity [34]: 59.52%
inhibition [35]: 88.2%
inhibition [36]: 26.2%
inhibition [37]: 38.3%
Activity [38]: 57.19%
inhibition [39]: 2.2%
inhibition [40]: 30.1%
